Assay [1] in a line: thallium flux activation in parental CHO cells, counter-screen for KCNQ1 potentiator project (AID 493006;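 active = duplicate-averaged activation above buffer control mean plus 5 SD of those controls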). The conditions noted are these: parental CHO-K1 cells, FluxOR thallium flux, at 10 µM; stronger effect = higher value. An outline of the steps:
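Test system: parental CHO-K1 cells, FluxOR dye-loaded / Probe or stimulus: potassium plus thallium depolarizing stimulus, 5x stock 12.5 mM K2SO4, Tl2SO4 / Timing: overnight 37 °C plating, 90 min dye, 20 min dark compound / Measured by: kinetic thallium-flux fluorescence / Read-out: max-minus-min fluorescence over baseline, percent of buffer-to-R-L3 span / Benchmarks: buffer and R-L3 controls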
(In general: The purpose of a counterscreen is to sort out artefacts and off-target activity.)

In assay [2] the target is Potassium voltage-gated channel subfamily KQT member 1 (Homo sapiens) (UniProt P51787). Put plainly: KCNQ1 potassium channel potentiators, confirmation, FluxOR thallium flux, CHO cells, duplicates (AID 493007;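 active = potentiation averaged over duplicate wells exceeding buffer-only control mean by more than 3 SD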;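 as to outcome: cells depolarized by a potassium plus thallium sulfate stimulus after compound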;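 as to potentiation: 0% = buffer-only wells and 100% = R-L3 activator control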). As to conditions: KCNQ1 cell line, FluxOR thallium flux fluorescence, at 10 µM; stronger effect = higher value, % of reference activator effect, buffer zero. In outline:
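Assay system: CHO cells carrying KCNQ1 | Controls: Buffer and R-L3 controls | Schedule: FluxOR dye loading 90 min, compound exposure 20 min, room temperature | Read-out: Baseline-normalized fluorescence change, percent of buffer-to-R-L3 range | Replicates: Each compound tested in duplicate | Technique: Kinetic thallium influx fluorescence with FluxOR dye, 10 s baseline, 110 s post-stimulus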

The target in assay [3] is Potassium voltage-gated channel subfamily KQT member 2 (Rattus norvegicus) (UniProt O88943). The assay is described as follows: rat KCNQ2 channel potentiation, selectivity assay for KCNQ1 potentiator project, KCNQ2-CHO-K1 cells (AID 493009;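 active = mean duplicate potentiation above the buffer control mean plus 5 SD of buffer wells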;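 also: assay conditions were tuned for KCNQ1 rather than KCNQ2 modulators; signal is max minus min fluorescence divided by baseline after thallium stimulus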). The conditions noted are these: FluxOR thallium flux fluorescence, at 10 µM; stronger effect = higher value, scaled: buffer 0, activator control 100.
Potassium voltage-gated channel subfamily KQT member 2 (Rattus norvegicus), sequence (O88943 whole entry, looked up): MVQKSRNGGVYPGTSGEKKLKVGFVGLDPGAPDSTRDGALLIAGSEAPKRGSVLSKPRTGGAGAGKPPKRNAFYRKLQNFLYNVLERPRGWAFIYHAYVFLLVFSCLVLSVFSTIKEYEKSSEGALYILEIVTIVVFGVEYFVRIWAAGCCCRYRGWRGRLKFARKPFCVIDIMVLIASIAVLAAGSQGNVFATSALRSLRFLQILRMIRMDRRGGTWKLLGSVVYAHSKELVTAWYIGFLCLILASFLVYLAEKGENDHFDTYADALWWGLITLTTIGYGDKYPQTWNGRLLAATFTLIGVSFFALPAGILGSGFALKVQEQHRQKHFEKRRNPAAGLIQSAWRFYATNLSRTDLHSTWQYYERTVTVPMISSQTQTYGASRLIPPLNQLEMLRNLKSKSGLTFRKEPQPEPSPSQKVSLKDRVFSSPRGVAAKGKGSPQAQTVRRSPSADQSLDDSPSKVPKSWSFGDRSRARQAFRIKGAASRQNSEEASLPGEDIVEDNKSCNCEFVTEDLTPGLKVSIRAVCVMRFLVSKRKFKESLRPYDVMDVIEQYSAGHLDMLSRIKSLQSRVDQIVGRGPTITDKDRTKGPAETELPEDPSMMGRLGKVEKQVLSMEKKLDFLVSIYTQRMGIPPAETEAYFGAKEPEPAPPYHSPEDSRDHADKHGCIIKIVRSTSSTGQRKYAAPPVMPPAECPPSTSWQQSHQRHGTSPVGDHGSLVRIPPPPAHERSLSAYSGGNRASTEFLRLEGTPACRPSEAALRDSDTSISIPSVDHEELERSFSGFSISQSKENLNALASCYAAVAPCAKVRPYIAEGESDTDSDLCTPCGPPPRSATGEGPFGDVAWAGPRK

For assay [4], the target named is Potassium voltage-gated channel subfamily KQT member 1 (Homo sapiens) (UniProt P51787). Put plainly: KCNQ1 channel current potentiators, confirmation, orthogonal assay for KCNQ1 potentiator project, IonWorks patch clamp, KCNQ1-CHO cells (AID 493184). As to conditions: automated patch clamp current, at 10 µM; stronger effect = higher value. An outline of the steps:
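Material: KCNQ1-expressing CHO cells; doses: 10 µM final, single point; probe or stimulus: voltage step from -90 mV holding to +40 mV, 2,000 ms; signal: automated voltage clamp, amphotericin B perforated patch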
(In general: Patch clamp records ionic current or voltage across a cell membrane.)

Assay [5] deals with Potassium voltage-gated channel subfamily E member 1 (Homo sapiens) + Potassium voltage-gated channel subfamily KQT member 1 (Homo sapiens) (UniProt P15382+P51787). The assay is described as follows: KCNQ1/KCNE1 complex potentiators, confirmation, selectivity assay for KCNQ1 potentiator project, thallium flux, CHO-K1 KCNQ1/E1 cells (AID 493186;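 active = mean duplicate activation above the buffer control mean plus 5 SD of those controls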;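 as to activation: 0% = assay buffer control and 100% = R-L3 activator control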). The conditions noted are these: FluxOR thallium flux, at 10 µM; stronger effect = higher value. In outline: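 Test system: CHO-K1 cells with KCNQ1/E1. Times: 90-min dye loading then 20-min compound exposure, both at room temperature. Measured by: kinetic FluxOR thallium-flux fluorescence, 10 s baseline plus 110 s after stimulus. Repeats: duplicate wells per compound.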
Potassium voltage-gated channel subfamily E member 1 (Homo sapiens) + Potassium voltage-gated channel subfamily KQT member 1 (Homo sapiens), sequence (P51787 whole entry, looked up): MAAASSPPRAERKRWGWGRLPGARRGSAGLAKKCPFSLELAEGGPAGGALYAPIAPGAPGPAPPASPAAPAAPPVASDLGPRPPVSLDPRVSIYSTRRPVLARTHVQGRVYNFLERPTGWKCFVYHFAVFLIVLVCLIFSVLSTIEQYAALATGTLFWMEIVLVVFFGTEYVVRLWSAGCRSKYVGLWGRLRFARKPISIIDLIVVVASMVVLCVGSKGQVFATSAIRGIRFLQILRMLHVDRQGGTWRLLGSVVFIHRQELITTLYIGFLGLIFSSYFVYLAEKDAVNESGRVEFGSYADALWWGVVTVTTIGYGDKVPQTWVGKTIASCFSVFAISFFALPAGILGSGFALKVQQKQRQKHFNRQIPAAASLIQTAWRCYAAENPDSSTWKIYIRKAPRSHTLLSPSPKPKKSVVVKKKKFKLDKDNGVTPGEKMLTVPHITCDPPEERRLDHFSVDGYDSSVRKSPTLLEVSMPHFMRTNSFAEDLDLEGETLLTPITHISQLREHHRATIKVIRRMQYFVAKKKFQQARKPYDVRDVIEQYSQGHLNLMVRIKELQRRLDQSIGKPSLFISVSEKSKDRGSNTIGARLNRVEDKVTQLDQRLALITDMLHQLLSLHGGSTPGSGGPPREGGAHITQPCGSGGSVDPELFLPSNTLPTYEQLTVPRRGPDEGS

Calls of active or inactive are those of the source.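 The calls were made as follows, unless noted: active = current rise at least 3 SD above the untreated control mean in each of two repeat wells; inactive = the rest.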

Potassium voltage-gated channel subfamily KQT member 1 (Homo sapiens), sequence (P51787 whole entry, looked up): as above

Turning to `COc1ccc(C(=O)NC(=S)N(C)C2CCCCC2)cc1Br`, the result in assay [1], in assay [2], in assay [3], in assay [4] and in assay [5] was inactive.
For `COC(=O)c1ccccc1NC(=S)NC(=O)c1ccc(C)cc1`, the outcome in assay [1], in assay [2], in assay [3], in assay [4] and in assay [5] was inactive.
Consider `Cc1cccc(NC(=S)c2nc3ccccc3s2)c1`, for which the result in assay [1], in assay [4] and in assay [5] was inactive. Also, the potentiation in assay [2] was 146% (active); in assay [3], 219% (active).
Regarding `S=c1[nH]c(-c2ccccc2)cn1/N=C/c1ccc(Br)cc1`, the outcome in assay [1], in assay [2], in assay [3], in assay [4] and in assay [5] was inactive.
Take `O=C(O)c1ccc2c(=O)n3cc(C(=O)c4ccccc4O)cc(Cl)c3nc2c1`: the result in assay [1], in assay [2], in assay [3], in assay [4] and in assay [5] was inactive.
Regarding `Cc1cc(C)nc(N/N=C/c2cccc3ccccc23)n1`, the outcome in assay [1], in assay [2], in assay [3], in assay [4] and in assay [5] was inactive.
With `Cc1cccc(C)c1OCc1cc(C(=O)N(C)Cc2cc(C3CC3)n[nH]2)no1`, the outcome in assay [1], in assay [2], in assay [3], in assay [4] and in assay [5] was inactive.
On to `Cc1ccc(C)c(/C=N/n2cc(-c3ccccc3)[nH]c2=S)c1`, for which the result in assay [1], in assay [3], in assay [4] and in assay [5] was inactive. Besides, in assay [2], the potentiation was 24.5% (active).
Turning to `Cc1ccsc1/C=N/Nc1nc2ccccc2s1`, the result in assay [1], in assay [2], in assay [3], in assay [4] and in assay [5] was inactive.
Take `O=C(O)c1cc2cc(F)ccc2[nH]1`: the result in assay [1], in assay [2], in assay [3], in assay [4] and in assay [5] was inactive.
In the case of `C=CCSc1nc2c(c(=O)[nH]1)C(C(C)C)C(C#N)=C(N)O2` (stereo not given), the result in assay [1], in assay [2], in assay [3], in assay [4] and in assay [5] was inactive.
Consider `S=C(NN=C1CCCCCC1)Nc1ccc(Cl)cc1`, for which the outcome in assay [1], in assay [2], in assay [3], in assay [4] and in assay [5] was inactive.
As for `CC1CCCCC1NC(=S)NC(=O)c1sc2ccccc2c1Cl` (stereo not given), the outcome in assay [1], in assay [3], in assay [4] and in assay [5] was inactive. Moreover, the potentiation in assay [2] was 54% (active).
For the molecule `COc1cc(OC)cc(C(=O)N2CC(=O)Nc3ccccc32)c1`, the outcome in assay [1], in assay [2], in assay [3], in assay [4] and in assay [5] was inactive.
`O=C(NC(=S)Nc1cccc([N+](=O)[O-])c1)c1ccco1`: the result in assay [1], in assay [2], in assay [3], in assay [4] and in assay [5] was inactive.
As to `Clc1ccc(C2=Nn3c(nnc3-c3n[nH]c4c3CCC4)SC2)cc1Cl`, the outcome in assay [1], in assay [2], in assay [3], in assay [4] and in assay [5] was inactive.
Turning to `O=C(CCN1Cc2ccccc2C1)c1ccc2c(c1)OCCO2`, the result in assay [1], in assay [3], in assay [4] and in assay [5] was inactive. Moreover, the potentiation in assay [2] is 45.5% (active).
Regarding `COc1cc(OC)c(-n2cc(-c3ccc(Cl)cc3)[nH]c2=O)cc1Cl`, the result in assay [1], in assay [2], in assay [3], in assay [4] and in assay [5] was inactive.
Take `Cc1cccc(/N=C/c2sc3ccccc3c2O)n1`: the result in assay [1], in assay [2], in assay [3], in assay [4] and in assay [5] was inactive.
On to `CCOc1ccc(NC(=O)c2ccc(N)cc2)cc1`, for which the result in assay [1], in assay [2], in assay [3], in assay [4] and in assay [5] was inactive.
Take `CC12CCC(C/C1=N\N=C1\NC(=O)/C(=C\c3cccc(Br)c3)S1)C2(C)C` (stereo not given): the outcome in assay [1], in assay [4] and in assay [5] was inactive. Besides, the potentiation in assay [2] is 51% (active); in assay [3] it was 154% (active).
In the case of `S=C1N(c2ccccc2)C(c2ccccc2)N2CCCN12` (stereo not given), the outcome in assay [1], in assay [2], in assay [3], in assay [4] and in assay [5] was inactive.
On to `N#Cc1ccc(Cl)cc1NC(=O)COC(=O)[C@H](CCC(N)=O)NC(=O)c1ccc(F)cc1`, for which the outcome in assay [1], in assay [2], in assay [3], in assay [4] and in assay [5] was inactive.
With `COc1ccccc1NC(=O)CC1C(=O)NCCN1C(=O)Nc1ccc(Cl)c(Cl)c1` (stereo not given), the result in assay [1], in assay [4] and in assay [5] was inactive. In addition, the potentiation in assay [2] is 37.5% (active); in assay [3], 157% (active).
With `Cc1cccc(N2CCN(C(=O)Cn3sc4nc(C)cc(C)c4c3=O)CC2C)c1` (stereo not given), the result in assay [1], in assay [2], in assay [3], in assay [4] and in assay [5] was inactive.
Regarding `COc1ccc(-c2cc(-c3ccccc3)c(C#N)c(=S)[nH]2)cc1`, the result in assay [1], in assay [2], in assay [3], in assay [4] and in assay [5] was inactive.
Regarding `COC(=O)N/N=C/c1cc(C)n(-c2ccc(Br)cc2)c1C`, the result in assay [1], in assay [2], in assay [3], in assay [4] and in assay [5] was inactive.
Take `O=C(Nc1nnc(-c2ccccc2)o1)c1ccc(Cl)cc1`: the outcome in assay [1], in assay [3] and in assay [4] was inactive. Besides, the potentiation in assay [2] was 24% (active). In assay [5], the activation is 23.9% (active).
Consider `COc1ccc(C(=O)NNC(=S)NC(=O)c2cc(-c3ccccc3)nc3ccccc23)cc1`, for which the result in assay [1], in assay [2], in assay [3], in assay [4] and in assay [5] was inactive.
For `O=C(NC(=S)Nc1ccc(CN2CCOCC2)cc1)c1ccc(-c2cccc(Cl)c2)o1`, the outcome in assay [1], in assay [4] and in assay [5] was inactive. For the same molecule, the potentiation is 64% (active) in assay [2] and 144% (active) in assay [3].
